Screening results from PubChem BioAssay.
PLCb3 inh: blocks human PLC-beta3 enzyme activity; inhibition, % at 12.2 µM; Purified PLC-beta3, fluorogenic substrate, fluorescence; 0.18% of 370,000 active;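 further: 0% = median of compound wells on plate and 100% = full blocker control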
Target sequence (Q01970 whole entry, looked up): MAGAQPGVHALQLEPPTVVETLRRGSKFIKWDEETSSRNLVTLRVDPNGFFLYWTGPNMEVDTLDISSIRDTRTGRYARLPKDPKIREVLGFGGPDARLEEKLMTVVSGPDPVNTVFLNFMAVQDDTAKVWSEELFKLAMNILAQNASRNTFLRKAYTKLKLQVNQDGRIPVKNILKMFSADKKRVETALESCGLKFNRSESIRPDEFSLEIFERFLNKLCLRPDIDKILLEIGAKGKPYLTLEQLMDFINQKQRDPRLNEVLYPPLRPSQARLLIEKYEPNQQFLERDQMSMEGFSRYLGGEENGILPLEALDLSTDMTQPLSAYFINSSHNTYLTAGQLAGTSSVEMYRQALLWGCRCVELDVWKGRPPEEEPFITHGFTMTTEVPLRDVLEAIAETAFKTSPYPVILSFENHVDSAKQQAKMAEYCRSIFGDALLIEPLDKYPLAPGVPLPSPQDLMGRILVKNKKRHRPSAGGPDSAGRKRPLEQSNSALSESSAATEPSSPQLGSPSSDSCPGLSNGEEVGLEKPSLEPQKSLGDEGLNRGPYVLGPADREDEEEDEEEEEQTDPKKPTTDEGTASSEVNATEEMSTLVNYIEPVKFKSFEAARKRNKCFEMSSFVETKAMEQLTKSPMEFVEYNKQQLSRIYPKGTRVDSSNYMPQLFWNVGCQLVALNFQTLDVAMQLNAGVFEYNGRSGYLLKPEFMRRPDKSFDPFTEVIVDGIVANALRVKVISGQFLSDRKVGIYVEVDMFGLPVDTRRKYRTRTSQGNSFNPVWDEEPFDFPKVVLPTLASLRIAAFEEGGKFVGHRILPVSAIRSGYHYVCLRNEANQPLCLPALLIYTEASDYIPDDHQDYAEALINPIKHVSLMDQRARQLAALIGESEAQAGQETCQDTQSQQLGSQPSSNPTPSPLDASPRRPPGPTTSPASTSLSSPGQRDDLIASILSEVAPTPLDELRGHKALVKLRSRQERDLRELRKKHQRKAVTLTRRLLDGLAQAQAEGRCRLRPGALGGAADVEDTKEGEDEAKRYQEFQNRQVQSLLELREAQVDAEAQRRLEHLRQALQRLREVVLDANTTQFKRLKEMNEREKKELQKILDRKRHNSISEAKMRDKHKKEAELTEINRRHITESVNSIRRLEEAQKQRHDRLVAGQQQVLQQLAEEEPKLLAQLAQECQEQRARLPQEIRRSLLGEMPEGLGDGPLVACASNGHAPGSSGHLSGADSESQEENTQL
PLCg1 inh: PLC-gamma1 (human) inhibition, primary screen; P19174; purified PLC-gamma1, fluorogenic substrate, fluorescence; inhibition, % at 12.2 µM; 0.84% of 370,000 active; AID 720700; in the data active means inhibition above about 9.5%
ARFGAP1 inhibitor: inhibitors of rat ARFGAP1; AID 651572; inhibition, % at 16.5 µM; Arfgap1-stimulated ARF1 GTP hydrolysis, GDP FP detection; 0.26% of 360,000 active;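 active means inhibition above a per-plate limit, mean inhibition of low control wells plus 3 SD, cut at about 25% in these data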;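 further: 0% = DMSO wells with enzyme and 100% = wells lacking Arfgap1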
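material = rat Arfgap1 catalytic domain, aa 1-136 | also added = human ARF1(Δ1-17)-GTP substrate | compound dosing = one concentration, 16.5 µM, DMSO 1.26% | times = GTP hydrolysis reaction 2 h at 25 °C | measured by = FP, GDP Alexa 633 tracer displaced from anti-GDP antibody, 620/688 nm | evaluation = percent inhibition of Arfgap1-stimulated GTP hydrolysis | replication = single well per compound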
HGIII-sPLA2 inh: Inhibits HGIII-sPLA2 liposome hydrolysis, primary screen | inhibition, % at 12.2 µM | AID 743126 | Q9NZ20 | QFRET BODIPY PC-A2 liposome hydrolysis, fluorescence | 0.56% of 370,000 active;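 active means inhibition above mean plus 3 SD of compounds lying within the high and low control bounds, cut at about 19% in these data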;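 further: 0% = median of test compound wells and 100% = no enzyme DMSO wells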
ASAP1 GAP inh: blocks human ASAP1-stimulated Arf1 GTP hydrolysis | Q9ULH1 | GDP FP detection | inhibition, % at 16.5 µM | 0.19% of 360,000 active | AID 624377; in the data active means inhibition above about 25%;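 further: 0% = vehicle with enzyme and substrate and 100% = no enzyme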
PLCg1 ctr: counter-screen for PLC-beta3 inhibitors: inhibitors of human PLC-gamma1. shares compounds with PLCg1 inh. purified PLC-gamma1, fluorogenic substrate, fluorescence. inhibition, % at 12.3 µM. 3.1% of 3,300 active; in the data active means inhibition above about 9.5%
PLCb3 confirm: human PLC-beta3 inhibition, confirmation; AID 743261; purified PLC-beta3, fluorogenic substrate fluorescence; inhibition, % at 12.3 µM; shares compounds with PLCg1 inh; 1% of 3,300 active
Starred values were filed as active, the others as inactive; nt = not tested or not shown. Most compounds without a hit are left out; they make up all but 1.9% or so of the library. Unless noted, no stated cut-off is given here; in the data, active means inhibition above about 11%; inactive means the rest.

SMILES	PLCb3 inh	PLCg1 inh	ARFGAP1 inhibitor	HGIII-sPLA2 inh	ASAP1 GAP inh	PLCg1 ctr	PLCb3 confirm
O=S(=O)(c1ccc(Cl)cc1)c1cnc2ccccc2n1	-1.6	9.6*	-0.9	1.1	-13.1	11.6*	-3.7
COc1ccc(CC2CCN(c3ncnc4sccc34)CC2)cc1	-7.3	-1.2	nt	-11.9	nt	nt	nt
CC(=O)N1CCc2cc(S(=O)(=O)NC3CCN(C(=O)OCc4ccccc4)CC3)ccc21	1.6	0.5	nt	-14.0	nt	nt	nt
O=S1(=O)CC(c2ccccc2)=NN=C(c2ccccc2)C1	10.8*	9.5	11.4	2.9	-4.4	-1.4	-4.3
COc1ccccc1CNC(=O)COC(=O)Cn1cnc2c1c(=O)n(C)c(=O)n2C	11.0*	3.8	6.1	9.2	-14.7	-3.2	0.4
CCCCOCCCNC(=O)C[C@H]1C[C@@]2(C(=O)OC)C(=C[C@H](C(C)C)O[C@@H]2C2CC2)N(Cc2cccc3ccccc23)C1=O	-0.8	2.6	nt	-7.8	nt	nt	nt
Cc1cc(/C=C(\C#N)C(=O)Nc2ccc(Cl)cc2)c(C)n1-c1ccc(N2CCOCC2)c([N+](=O)[O-])c1	6.7	13.6*	11.4	-0.4	7.0	3.4	3.8
O=C(c1ccco1)N1CCN(Cc2nnc(-c3ccccc3F)o2)CC1	5.7	9.8*	-4.4	1.2	-0.4	-1.9	-2.2
O=[N+]([O-])c1ncn(Cc2ccccc2Cl)n1	12.6*	6.8	-3.9	-0.7	-8.7	6.4	1.9
COc1ccc(NC(=O)CN(C)C2CCCCC2)c([N+](=O)[O-])c1	-1.2	12.0*	9.0	14.3	-5.7	2.3	2.6
Cc1ccc(N(CC(=O)NC2CCC(C)CC2)S(=O)(=O)c2cccnc2)cc1 (stereo not given)	12.5*	7.5	7.9	4.7	-2.1	-7.6	-4.0
O=C1CCC[C@H]2C[C@H](NCc3ccccc3Cl)CC[C@]23CCCN13	-1.9	-2.5	nt	-0.1	nt	nt	nt
O=C(O)CCC(=O)NNC(=O)CCC1CCCCC1	3.3	-1.4	0.1	-1.2	-0.1	nt	nt
CC(C)(C)S(=O)(=O)/C(C#N)=C/c1cccn1S(=O)(=O)c1ccccc1	3.0	15.8*	-6.8	-1.2	-10.0	3.0	2.9
Cc1ccc(/C=C/C(=O)O)cc1S(=O)(=O)Nc1ccccc1C(=O)O	8.9	11.2*	7.7	0.5	3.5	4.7	2.5
CCOC(=O)CC[C@H]1CC[C@]2(CCCN(S(=O)(=O)C3CCCCC3)C2)O1	-0.1	2.7	nt	8.3	nt	nt	nt
CCN(CC)S(=O)(=O)c1cc([N+](=O)[O-])ccc1NNC(=O)Nc1ccccc1OC	5.6	10.4*	-9.3	-14.0	-3.5	1.5	5.3
O=C(CCNC(=O)c1ccccc1Cl)Nc1ccc(Br)c(C(F)(F)F)c1	1.1	5.9	4.5	2.7	2.5	nt	nt
CCCSc1nc(C)c(CC(=O)OCC)c(=O)[nH]1	6.6	9.7*	-5.8	-2.1	-3.5	2.6	3.1
C=CCN(C)C(C#Cc1ccccc1)c1ccccc1C(F)(F)F (stereo not given)	3.7	-0.3	nt	1.1	nt	nt	nt
O=C(Nc1ccc(Br)cc1)OCCN1CCCC12CCC(c1ccccc1)CC2 (stereo not given)	-4.0	2.5	nt	-8.0	nt	nt	nt
O=C(C[n+]1ccccc1)N/N=C/c1ccco1	3.4	9.5*	8.2	6.4	5.6	5.3	2.1
O=C(NCC(=O)N(c1ccccc1)C(C(=O)NC1CCCC1)c1cccnc1)c1ccco1 (stereo not given)	8.4	10.2*	6.7	15.5	6.1	-6.3	-7.0
CCN(CC)C(=O)c1sc(NC(=O)c2ccc(C)c([N+](=O)[O-])c2)c(C#N)c1C	6.1	11.2*	-4.7	4.7	-10.6	1.2	4.3
CC1Cc2nc(SCC(=O)NCC3CCCO3)n(Cc3ccccc3)c(=O)c2S1 (stereo not given)	3.2	9.6*	-1.3	8.7	1.8	-0.7	0.5
SMILES	PLCb3 inh	PLCg1 inh	ARFGAP1 inhibitor	HGIII-sPLA2 inh	ASAP1 GAP inh	PLCg1 ctr	PLCb3 confirm
O=[N+]([O-])c1ccc(C(O)C(CO)NC(=S)Nc2ccccc2)cc1 (stereo not given)	-1.1	9.8*	0.7	16.5	-1.0	-5.6	0.6
CN(Cc1ccccc1)C(=O)CSc1cc(=O)n(C)c2ccccc12	-10.3	-3.7	3.7	2.8	11.8	nt	nt
CCOC(=O)c1cnc(Cc2ccccc2)[nH]c1=O	-1.7	-0.1	-5.1	2.8	-4.6	nt	nt
O=C(CSc1nnc(CCCN2C(=O)c3cccc4cccc(c34)C2=O)n1-c1ccccc1)NCCCN1CCOCC1	3.5	11.2*	5.2	2.9	-1.6	-7.7	-2.2
CCC(C)N(C(=O)c1oc(=O)c2ccccc2c1-c1ccc(C)cc1)C(C)CC (stereo not given)	-0.8	2.6	nt	16.3	nt	nt	nt
CSCCC(NC(=O)c1ccc(Cl)cc1Cl)C(=O)N1CCN(C(=O)c2ccccc2)CC1 (stereo not given)	-10.6	11.2*	3.9	12.5	14.4	-0.3	2.4
COC(=O)C1CN(Cc2ccc(F)cc2)CCS(=O)(=O)N1Cc1ccc(C)cc1 (stereo not given)	2.5	-0.8	nt	-6.5	nt	nt	nt
Cn1c(=O)[nH]c(=O)c2c1nc(SCCN1CCOCC1)n2Cc1ccccc1	1.0	-0.6	18.4	-0.6	3.1	nt	nt
COc1ccc(/C=C/C(=O)NC(=S)NNC(=O)c2c(-c3ccccc3)noc2C)cc1	-8.6	-8.0	7.9	17.6	-5.5	nt	nt
COc1ccc(N2CC(C(=O)N[C@@H](C)C(=O)NCc3ccccc3OC)CC2=O)cc1 (stereo not given in full)	-11.9	9.8*	1.4	3.8	0.5	-1.3	0.7
C(#CC1=CCCCC1)CNCc1ccccc1	0.9	-0.8	nt	5.9	nt	nt	nt
Cc1cc(NS(=O)(=O)c2ccc(NC(=O)c3ccco3)cc2)no1	5.5	6.6	1.7	2.8	-9.9	nt	nt
CCCCC(=O)NC(c1ccc(N(CC)CC)cc1)c1ccc2cccnc2c1O (stereo not given)	-5.9	0.6	-4.3	14.9	8.5	nt	nt
C=CCN(C(=O)CNC(=O)c1ccco1)C(C(=O)NC1CCCCC1)c1ccc(F)cc1 (stereo not given)	3.9	10.1*	9.1	8.5	7.3	-4.7	-1.8
O=C(/C=C/c1ccc(Cl)cc1)N1CCN(c2c(Cl)cccc2[N+](=O)[O-])CC1	10.4	17.0*	7.1	-4.6	-11.9	-7.2	1.7
COCCn1c(C)cc(C(=O)COC(=O)c2ccc(Br)o2)c1C	1.1	10.2*	3.4	-3.9	-5.6	-8.4	-2.2
Cc1cc(C)cc(N(CC(=O)NCc2ccco2)C(=O)CCC(=O)Nc2ccccn2)c1	5.1	10.9*	3.0	-4.0	16.1	-2.9	-5.3
CCn1c(COc2ccc(Cl)cc2)nnc1SCc1ccc(C#N)cc1	1.7	7.0	-1.1	-2.5	-2.2	nt	nt
